Screens (PubChem BioAssay)
Most compounds without a hit are left out; they make up all but 1.4% or so of the library.
A3A deaminase = inhibitors of human APOBEC3A DNA deaminase. P31941. recombinant A3A, FAM/TAMRA ssDNA deamination fluorescence. inhibition, % at 20 µM. 0.41% of 330,000 active. AID 493011;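 active means at least 40% inhibition at 20 µM here, with at most 30% in a related deaminase screen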;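 further: plate controls were A3A with DMSO for no effect and wells lacking A3A enzyme for full effect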
Target sequence (P31941 whole entry, looked up): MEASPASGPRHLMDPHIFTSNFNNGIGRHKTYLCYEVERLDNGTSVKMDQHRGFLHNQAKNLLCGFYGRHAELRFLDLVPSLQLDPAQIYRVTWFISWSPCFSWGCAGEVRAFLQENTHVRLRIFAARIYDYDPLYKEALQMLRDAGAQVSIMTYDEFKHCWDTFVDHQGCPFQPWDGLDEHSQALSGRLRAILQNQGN
iPSC survival up = hiPSC single-cell survival enhancement; survival enhancement, % at 20 µM; 0.044% of 360,000 active; ATPlite luminescence; 100% = ROCK inhibitor wells, 0% = DMSO; in the data active means survival enhancement above about 18%;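 further: cells exposed to compounds for 16 hours before the ATP read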
HKDC1 inhibitor = HKDC1 (human) hexokinase inhibition; AID 493160; Q2TB90; 0.16% of 340,000 active; recombinant HKDC1, G6PDH/diaphorase resazurin coupled fluorescence; inhibition, % at 20 µM;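 active means inhibition above about 35% when tested at 20 µM, limit read from the data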;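 further: plate controls were DMSO wells with enzyme for no effect and DMSO wells lacking enzyme for full effect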
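test system = in-house recombinant HK5 (HKDC1) enzyme | amount = HKDC1 at 5 µg/mL | control set = DMSO-enzyme wells negative, buffer-substituted wells positive | compound = one dose of 20 µM, 1% DMSO | schedule = reaction time 90 min, room temperature, protected from light | technique = resorufin fluorescence at 613 nm | reagent = glucose with 1 mM ATP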
PfGluPho inh = PfG6PD (Plasmodium falciparum) enzyme inhibition; PfGluPho enzyme, NADPH resazurin-diaphorase fluorescence; inhibition, % at 20 µM; 0.78% of 350,000 active; AID 504690;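 active means inhibition reaching at least a set limit at 20 µM in the primary screen, cut at about 59% in these data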;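 further: 0% = DMSO wells with substrate and 100% = DMSO wells lacking glucose-6-phosphate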
APOBEC3G inh = APOBEC3G (human) deaminase inhibition; recombinant A3G, ssDNA deamination FAM/TAMRA fluorescence; 0.28% of 330,000 active; Q9HC16; inhibition, % at 20 µM; AID 493012;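 active means inhibition of at least 40% at 20 µM, with no more than 30% in the related APOBEC3A deaminase screen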;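 further: plate controls were DMSO wells with A3G for no effect and wells lacking A3G enzyme for full effect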
Target sequence (Q9HC16 whole entry, looked up): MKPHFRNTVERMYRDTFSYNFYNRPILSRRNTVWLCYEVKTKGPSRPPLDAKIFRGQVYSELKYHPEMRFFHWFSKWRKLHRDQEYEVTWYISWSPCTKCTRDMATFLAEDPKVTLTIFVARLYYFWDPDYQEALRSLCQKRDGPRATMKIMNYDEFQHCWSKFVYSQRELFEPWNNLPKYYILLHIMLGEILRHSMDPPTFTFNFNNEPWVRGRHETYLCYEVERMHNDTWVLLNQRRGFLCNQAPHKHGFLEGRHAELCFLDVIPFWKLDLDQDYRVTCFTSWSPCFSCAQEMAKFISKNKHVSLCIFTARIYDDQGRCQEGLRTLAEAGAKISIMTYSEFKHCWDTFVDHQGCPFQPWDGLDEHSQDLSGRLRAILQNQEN
Active calls of the source: *; nt = no result shown.

SMILES | A3A deaminase | iPSC survival up | HKDC1 inhibitor | PfGluPho inh | APOBEC3G inh
CCNC(=S)N(CCO)Cc1cc2cc3c(cc2[nH]c1=O)OCO3 | -3 | 0 | -6 | 13 | -3
C=CCn1c(N)cc(=O)nc1SCC(=O)Nc1ccc(C(=O)OCC)cc1 | -1 | -1 | -4 | 0 | -8
CCOC(=O)N1CCN(C(=O)C2CCN(C(=O)c3ccccc3C)CC2)CC1 | nt | -4 | 0 | 117* | nt
O=C(c1ccc(S(=O)(=O)N2CCOCC2)cc1)N1CCOCC1 | -4 | 0 | -4 | -3 | -8
CCOC(=O)N1CCN(c2cc(NCCC(=O)O)c3c4c(onc24)-c2ccccc2C3=O)CC1 | 25 | -1 | 37* | 38 | 32
CSc1ccc(Cn2c(C)c(C(=O)NCc3ccc4c(c3)OCCO4)sc2=O)cc1 | nt | 0 | nt | nt | nt
CCN1c2ccccc2N(C)C1(C)c1ccccc1 (stereo not drawn) | nt | -4 | 24 | 67* | nt
Cc1cc(C)cc(N2C(=O)C=CC2=O)c1 | nt | -1 | -6 | 86* | nt
Oc1ccc(-c2n[nH]c(=S)n2Cc2ccco2)cc1 | -1 | 2 | 4 | 24 | 49*
CCC1NC(=O)c2cccnc2-n2c1nc1cc(OC)c(OC)cc1c2=O (stereo not drawn) | nt | -1 | nt | 6 | nt
CCCCn1c(N)c(N(CCC(C)C)C(=O)c2c(C)noc2C)c(=O)[nH]c1=O | 2 | 2 | -2 | 10 | -4
O=C(Nc1ccc(Oc2cccnc2)cc1)c1ccc([N+](=O)[O-])cc1 | 1 | -1 | 1 | 13 | -1
Cc1cc(N2C(=O)C=CC2=O)c([N+](=O)[O-])cc1C | 1 | 1 | -15 | 91* | 31
CCc1ccccc1OCc1nc2ccc(S(=O)(=O)N3CCOCC3)cc2[nH]1 | 0 | -2 | 0 | 11 | -2
O=C(Cc1ccc(-n2c(=O)c3sccc3n(CC(=O)Nc3ccccc3F)c2=O)cc1)NCc1ccco1 | -2 | 0 | 3 | 14 | -4
O=[N+]([O-])c1ccc(Sc2ccncn2)c([N+](=O)[O-])c1 | nt | -5 | nt | 18 | nt
CCOc1ccc(C(=O)Nc2nnc(S(=O)(=O)N(C)Cc3ccco3)s2)cc1 | -1 | 0 | -3 | -6 | 1
COc1ccc(S(=O)(=O)Nc2ccc3c(c2)C(=O)N([C@H](C)CO)C[C@H](C)[C@@H](CN(C)C(=O)NC2CCCCC2)O3)cc1 | 2 | 22* | -1 | 0 | -7
Cc1ccc(NC(=O)/C(=C\c2ccc([N+](=O)[O-])cc2)NC(=O)c2ccccc2)cc1 | 0 | 58* | -3 | -18 | -3
Cc1cccc(Cc2c(C)nc3c(C(=O)NCc4ccco4)cnn3c2C)c1 | 4 | 19* | 16 | -11 | 4
CCOC(=O)c1ccc(N2CSC3=C(C#N)C(c4ccc(OC)cc4OC)CC(=O)N3C2)cc1 (stereo not drawn) | 0 | -1 | 3 | 54 | 4
COc1cc2c(cc1OC)-c1n[nH]c(=S)n1C(C)(C)C2 | -6 | -1 | 4 | 34 | 48*
O=[N+]([O-])c1cc(-c2ncccn2)c([N+](=O)[O-])s1 | 0 | -4 | 10 | 123* | -5
CC(C)c1ccc(C2CC(=O)N3CN(C)CSC3=C2C#N)cc1 (stereo not drawn) | 1 | -2 | 27 | 86* | 4
COc1ccc(OC)c(C2CC(=O)N3CN(c4cccc(Cl)c4C)CSC3=C2C#N)c1 (stereo not drawn) | 5 | 1 | 12 | 83* | 37
SMILES | A3A deaminase | iPSC survival up | HKDC1 inhibitor | PfGluPho inh | APOBEC3G inh
O=C(CCC(=O)OCC(=O)c1ccc(C(F)(F)F)cc1)OCC(=O)c1ccc(C(F)(F)F)cc1 | -2 | 1 | -21 | -6 | -4
Nc1c(OS(=O)(=O)c2ccccc2)cccc1OS(=O)(=O)c1ccccc1 | nt | -2 | nt | -8 | nt
Cc1ccc(NS(=O)(=O)c2ccc3c(c2)CC(=O)N3)c(C)c1 | -4 | 31* | 0 | -10 | -6
O=C1NC(=S)S/C1=C\c1ccc(SCc2ccco2)o1 | nt | 3 | 51* | 26 | nt
Cc1ccc(S(=O)(=O)N(C)C)cc1NC(=S)Nc1cccc2ccccc12 | -4 | 0 | 16 | 61* | -2
COc1cccc(CCc2nnc(CCC(=O)NC(C)Cc3cccs3)o2)c1 (stereo not drawn) | -6 | 1 | -7 | -2 | -3
COc1ccc2[nH]c(=O)c(CN(C3CCCCC3)C(c3nnnn3Cc3ccco3)C(C)C)cc2c1 (stereo not drawn) | 2 | -4 | 37* | 88* | 30
COCC(C)NC(C(=O)Nc1cccc(C(C)=O)c1)c1ccccc1 (stereo not drawn) | 6 | 0 | 8 | -15 | 3
C[C@@H]1CCCCO[C@@H](CN(C)S(=O)(=O)c2cccs2)[C@@H](C)CN([C@H](C)CO)C(=O)c2cc(NS(=O)(=O)c3ccccc3)ccc2O1 | nt | 22* | nt | 17 | nt
O=c1[nH]c2ccccc2c2cn(-c3ccccc3)nc12 | -3 | -1 | 15 | 64* | -6
O=C(COC(=O)c1ccccc1C(=O)c1ccc(Cl)c([N+](=O)[O-])c1)NC1CC1 | 0 | 36* | 2 | 1 | -7
COC(=O)c1c(NC(=O)c2ccc(C)cc2)csc1C | -2 | 0 | 0 | 42 | 1
COc1ccc(CC(=O)N2N=C(c3ccncc3)CC2(O)C(F)(F)F)cc1 (stereo not drawn) | -5 | 29* | -5 | -6 | -5
COc1ccc2ccccc2c1C1CC(=O)N2CN(C)CSC2=C1C#N (stereo not drawn) | -4 | -2 | 10 | 79* | -3
Oc1ccc(N=Cc2ccc(O)c(O)c2)cc1 | 12 | -1 | 25 | 67* | 39
CCc1nnc(N/N=C/c2cc(Br)c(O)cc2O)n1N | -2 | -1 | 13 | 52 | 1
COc1ccc(Cn2cc(CN3CC(N4CCCC4)CS3(=O)=O)nn2)cc1 (stereo not drawn) | nt | 0 | nt | nt | nt
S=C(NCc1ccccn1)Nc1cccc(Cl)c1 | 3 | -2 | -5 | 1 | -1
COc1ccc(S(=O)(=O)N2CCN3CCCC3C2)cc1 (stereo not drawn) | -5 | -1 | -6 | -6 | 0
C=C1C(=O)C=C2CN(C(=O)c3ccccc3)[C@@](Cc3ccc(F)cc3)(C(=O)OC)[C@@H]12 | -5 | 1 | 18 | 72* | 4
CC(=O)Nc1ccc(OCc2cn(CC(=O)c3ccc(O)cc3)nn2)cc1 | nt | -2 | nt | 34 | nt
CCN1/C(=C/C=C/c2oc3ccc4ccccc4c3[n+]2CC)Oc2ccc3ccccc3c21 | -98 | nt | 51* | 60* | -268
CCN1C/C(=C/c2cccc([N+](=O)[O-])c2)C(=O)/C(=C/c2cccc([N+](=O)[O-])c2)C1 | nt | 38* | 22 | 21 | nt
O=C(Nc1ccc2ncccc2c1)c1ccccc1 | 29 | 0 | -7 | 1 | 9
O=C1CCC(=O)N1c1ccc(-c2nc3sc4c(c3c(=O)o2)CCC4)cc1 | 2 | 0 | 12 | 12 | -5
O=C(N/N=C/c1ccc(O)c(O)c1O)/C(=C/c1ccc([N+](=O)[O-])cc1)NC(=O)c1ccccc1 | 39 | 3 | 25 | 84* | 36
CCOC(=O)c1c(-c2cc(OC)c(OC)c(OC)c2)csc1N | nt | 21* | nt | 9 | nt
